Source: ChEMBL document CHEMBL1149289, “Synthesis and antibacterial activity of new poly-S-lysine-porphyrin conjugates” (J Med Chem, 2004)

How the values were obtained:
[1] = tested on: Staphylococcus aureus; assay: Logarithmic survival of Staphylococcus aureus ATCC 25923 at 0.01 uM after 10 mins and irradiated with white light at the fluence rate of 50 mW/cm2 for 30 mins relative to control; assay type: functional; conditions: ATCC 25923, light or radiation study
How it was run: (§1)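 Strains grown aerobically at 37 °C on brain heart agar; stationary-phase cells washed twice in PBS and adjusted to OD650 ca. 0.7 (10^8 to 10^9 cells/mL). Cells incubated with photosensitizer at various concentrations for 10 min in the dark at room temperature, then irradiated with white light at 50 mW/cm² for 30 min. Survivors counted as cfu on BHA after 16–20 h at 37 °C, expressed relative to no-photosensitizer controls. Dark controls were run without irradiation.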

[2] = tested on: Escherichia coli; assay: Logarithmic survival of Escherichia coli O4 at 0.01 uM after 10 mins and irradiated with white light at the fluence rate of 50 mW/cm2 for 30 mins relative to control; assay type: functional; conditions: O4, light or radiation study; how it was run: as §1
[3] = tested on: Staphylococcus aureus; assay: Logarithmic survival of Staphylococcus aureus ATCC 25923 at 0.1 uM after 10 mins and irradiated with white light at the fluence rate of 50 mW/cm2 for 5 mins relative to control; assay type: functional; conditions: ATCC 25923, light or radiation study
How it was run: (§2)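 S. aureus ATCC 25923 or MRSA 110 (PBS-washed, 10^8 to 10^9 cells/mL) were incubated with 0.1 μM photosensitizer for 10 min in the dark at room temperature. They were then irradiated with white light at 50 mW/cm² for varying times up to 30 min. Survival was read as cfu on BHA and divided by cfu of controls without photosensitizer.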

[4] = tested on: Staphylococcus aureus; assay: Antibacterial activity against methicillin-resistant Staphylococcus aureus 110 measured as 4 log decrease in survival; assay type: functional; how it was run: as §1
[5] = tested on: Escherichia coli; assay: Drug uptake per mg of protein in Escherichia coli O4 at 1 uM after 10 mins; assay type: ADME, organism-based; conditions: in vivo
How it was run: (§3)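 Bacterial suspensions (10^8 to 10^9 cells/mL in PBS) were incubated with porphyrin for 10 min in the dark at room temperature, then centrifuged. The pellet was digested in 2% aqueous SDS. Porphyrin was quantified by spectrofluorimetry and cell protein by modified Lowry assay (BSA standard). Uptake is given as nmol per mg cell protein.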

[6] = tested on: Staphylococcus aureus; assay: Logarithmic survival of methicillin-resistant Staphylococcus aureus 110 at 0.1 uM after 10 mins and irradiated with white light at the fluence rate of 50 mW/cm2 for 10 mins relative to control; assay type: functional; conditions: light or radiation study; how it was run: as §2
[7] = Photostability after irradiation with white light at the fluence rate of 50 mW/cm2 for 1 min; assay type: ADME; conditions: read-out: Stability
[8] = Photostability after irradiation with white light at the fluence rate of 50 mW/cm2 for 3 mins; assay type: ADME; conditions: read-out: Stability
[9] = tested on: Staphylococcus aureus; assay: Drug uptake per mg of protein in methicillin-resistant Staphylococcus aureus 110 at 1 uM after 10 mins; assay type: ADME, organism-based; conditions: in vivo; how it was run: as §3
[10] = tested on: Staphylococcus aureus; assay: Logarithmic survival of methicillin-resistant Staphylococcus aureus 110 at 0.01 uM after 10 mins and irradiated with white light at the fluence rate of 50 mW/cm2 for 30 mins relative to control; assay type: functional; conditions: light or radiation study; how it was run: as §1
[11] = tested on: Staphylococcus aureus; assay: Antibacterial activity against Staphylococcus aureus ATCC 25923 measured as 4 log decrease in survival; assay type: functional; how it was run: as §1
[12] = tested on: Escherichia coli; assay: Logarithmic survival of Escherichia coli O4 at 0.1 uM after 10 mins and irradiated with white light at the fluence rate of 50 mW/cm2 for 30 mins relative to control; assay type: functional; conditions: O4, light or radiation study; how it was run: as §1
[13] = tested on: Staphylococcus aureus; assay: Logarithmic survival of methicillin-resistant Staphylococcus aureus 110 at 0.1 uM after 10 mins and irradiated with white light at the fluence rate of 50 mW/cm2 for 30 mins relative to control; assay type: functional; conditions: light or radiation study; how it was run: as §2
[14] = tested on: Staphylococcus aureus; assay: Logarithmic survival of Staphylococcus aureus ATCC 25923 at 0.1 uM after 10 mins and irradiated with white light at the fluence rate of 50 mW/cm2 for 10 mins relative to control; assay type: functional; conditions: ATCC 25923, light or radiation study; how it was run: as §2
[15] = tested on: Staphylococcus aureus; assay: Logarithmic survival of methicillin-resistant Staphylococcus aureus 110 at 0.1 uM after 10 mins and irradiated with white light at the fluence rate of 50 mW/cm2 for 20 mins relative to control; assay type: functional; conditions: light or radiation study; how it was run: as §2
[16] = tested on: Staphylococcus aureus; assay: Logarithmic survival of methicillin-resistant Staphylococcus aureus 110 at 10 uM after 10 mins and irradiated with white light at the fluence rate of 50 mW/cm2 for 30 mins relative to control; assay type: functional; conditions: light or radiation study
How it was run: (§4)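 MRSA 110 grown aerobically at 37 °C on BHA. Stationary-phase cells were taken into BHI, washed twice in PBS and diluted to OD650 ~0.7 (10^8 to 10^9 cells/mL). Suspensions were held with photosensitizer for 10 min in the dark at room temperature, then given white light for 30 min. Cells were serially diluted, plated on BHA and counted after 16–20 h at 37 °C. Survival = cfu ÷ cfu of photosensitizer-free controls.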

[17] = tested on: Staphylococcus aureus; assay: Drug uptake per mg of protein in Staphylococcus aureus ATCC 25923 at 0.5 uM after 10 mins; assay type: ADME, organism-based; conditions: in vivo; how it was run: as §3
[18] = tested on: Staphylococcus aureus; assay: Drug uptake per mg of protein in Staphylococcus aureus ATCC 25923 at 5 uM after 10 mins; assay type: ADME, organism-based; conditions: in vivo; how it was run: as §3
[19] = tested on: Staphylococcus aureus; assay: Logarithmic survival of methicillin-resistant Staphylococcus aureus 110 at 0.1 uM after 10 mins and irradiated with white light at the fluence rate of 50 mW/cm2 relative to control; assay type: functional; conditions: light or radiation study
[20] = tested on: Escherichia coli; assay: Logarithmic survival of Escherichia coli O4 at 5 uM after 10 mins and irradiated with white light at the fluence rate of 50 mW/cm2 for 30 mins relative to control; assay type: functional; conditions: O4, light or radiation study; how it was run: as §1
[21] = Photostability after irradiation with white light at the fluence rate of 50 mW/cm2 for 5 mins; assay type: ADME; conditions: read-out: Stability
[22] = tested on: Staphylococcus aureus; assay: Logarithmic survival of Staphylococcus aureus ATCC 25923 at 0.1 uM after 10 mins and irradiated with white light at the fluence rate of 50 mW/cm2 for 1 min relative to control; assay type: functional; conditions: ATCC 25923, light or radiation study; how it was run: as §2
[23] = tested on: Escherichia coli; assay: Logarithmic survival of Escherichia coli O4 at 2.5 uM after 10 mins and irradiated with white light at the fluence rate of 50 mW/cm2 for 30 mins relative to control; assay type: functional; conditions: O4, light or radiation study; how it was run: as §1
[24] = tested on: Staphylococcus aureus; assay: Logarithmic survival of Staphylococcus aureus ATCC 25923 at 1 uM after 10 mins and irradiated with white light at the fluence rate of 50 mW/cm2 for 30 mins relative to control; assay type: functional; conditions: ATCC 25923, light or radiation study; how it was run: as §1
[25] = tested on: Staphylococcus aureus; assay: Drug uptake per mg of protein in Staphylococcus aureus ATCC 25923 at 1 uM after 10 mins; assay type: ADME, organism-based; conditions: in vivo; how it was run: as §3
[26] = tested on: Escherichia coli; assay: Logarithmic survival of Escherichia coli O4 at 0.5 uM after 10 mins and irradiated with white light at the fluence rate of 50 mW/cm2 for 30 mins relative to control; assay type: functional; conditions: O4, light or radiation study; how it was run: as §1
[27] = Photostability after irradiation with white light at the fluence rate of 50 mW/cm2 for 20 mins; assay type: ADME; conditions: read-out: Stability
[28] = tested on: Escherichia coli; assay: Logarithmic survival of Escherichia coli O4 at 0.25 uM after 10 mins and irradiated with white light at the fluence rate of 50 mW/cm2 for 30 mins relative to control; assay type: functional; conditions: O4, light or radiation study; how it was run: as §1
[29] = tested on: Escherichia coli; assay: Drug uptake per mg of protein in Escherichia coli O4 at 2.5 uM after 10 mins; assay type: ADME, organism-based; conditions: in vivo; how it was run: as §3
[30] = Photostability after irradiation with white light at the fluence rate of 50 mW/cm2 for 10 mins; assay type: ADME; conditions: read-out: Stability
[31] = tested on: Escherichia coli; assay: Logarithmic survival of Escherichia coli O4 at 10 uM after 10 mins and irradiated with white light at the fluence rate of 50 mW/cm2 for 30 mins relative to control; assay type: functional; conditions: O4, light or radiation study; how it was run: as §1
[32] = tested on: Staphylococcus aureus; assay: Logarithmic survival of methicillin-resistant Staphylococcus aureus 110 at 1 uM after 10 mins and irradiated with white light at the fluence rate of 50 mW/cm2 for 30 mins relative to control; assay type: functional; conditions: light or radiation study; how it was run: as §4

Compound | survival at 0.01 µM [1] | survival at 0.01 µM [2] | survival at 0.1 µM [3] | Activity [4] | Drug uptake [5] | survival at 0.1 µM [6] | remaining at 1 min [7] | remaining at 0.05 h [8] | Drug uptake [9] | log survival at 0.01 µM [10] | Activity [11] | survival at 0.1 µM [12] | survival at 0.1 µM [13] | survival at 0.1 µM [14] | survival at 0.1 µM [15] | survival at 10 µM [16] | Drug uptake [17] | Drug uptake [18] | survival at 0.1 µM [19] | survival at 5 µM [20] | further results
O=C(O)c1ccc(-c2c3nc(c(-c4ccncc4)c4ccc([nH]4)c(-c4ccncc4)c4nc(c(-c5ccncc5)c5ccc2[nH]5)C=C4)C=C3)cc1 [PORPHIRIN] | 2 | 2 | -0.85 | 1 µM | 7.65 nmol/mg | 0.98 | 99% | 97% | 15 nmol/mg | 2 log10 % | 0.25 µM | 2 | 0.46% | -2.07 | -0.6 | -3.35 | 3.15 nmol/mg | 81.4 nmol/mg | 1.89 | 1.6 | remaining at 5 min [21]: 96%; survival at 0.1 µM [22]: 1.49; survival at 2.5 µM [23]: 1.65; survival at 1 µM [24]: -2.7%; Drug uptake [25]: 7.7 nmol/mg; survival at 0.5 µM [26]: 1.46; remaining at 20 min [27]: 90%; survival at 0.25 µM [28]: 1.7; Drug uptake [29]: 35.3 nmol/mg; remaining at 10 min [30]: 94%; survival at 10 µM [31]: -4.06; survival at 1 µM [32]: -2.27
C[n+]1ccc(-c2c3nc(c(-c4cc[n+](C)cc4)c4ccc([nH]4)c(-c4cc[n+](C)cc4)c4nc(c(-c5ccc(C(=O)O)cc5)c5ccc2[nH]5)C=C4)C=C3)cc1.[I-].[I-].[I-] | 2 | 2 | -0.28 | 2.5 µM | 2.47 nmol/mg | 1.7 | 93% | 86% | 5.43 nmol/mg | 2 log10 % | 2.5 µM | 1.57 | 1.69% | -0.42 | 1.79 | -2.7 | 1.88 nmol/mg | 9.97 nmol/mg | 1.95 | -2.57 | remaining at 5 min [21]: 83%; survival at 0.1 µM [22]: 0.67; survival at 2.5 µM [23]: -0.46; survival at 1 µM [24]: -1.32%; Drug uptake [25]: 3.71 nmol/mg; survival at 0.5 µM [26]: 1.52; remaining at 20 min [27]: 72%; survival at 0.25 µM [28]: 1.64; Drug uptake [29]: 3.47 nmol/mg; remaining at 10 min [30]: 77%; survival at 10 µM [31]: -4.36; survival at 1 µM [32]: -0.43
